B1: Osa-1-4 twister ribozyme (parent)
chain: CCGCCUAACACUGCCAAUGCCGGUCCCAAGCCCGGAUAAAAGUGGAGGGGGCGG

Variants of: B1
Assay: self-cleavage, relative activity (ratio to wild type); higher = more cleavage; co-transcriptional
How it was run: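 A DNA template for a 54-nucleotide Oryza sativa twister ribozyme was synthesised with 97 % wild-type base and 1 % of each other base at the 48 positions downstream of the cleavage site. It was transcribed in vitro for 2 h at 37 °C, allowing co-transcriptional self-cleavage, then reverse-transcribed with a template-switching oligonucleotide, PCR-amplified and deep-sequenced. Cleavage status was scored from reads with or without upstream sequence. Relative activity is fraction cleaved normalised to wild type.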

Compared with A46C G42A, A46C G42U is lower in self-cleavage: 0.04 for the first, 0.02 for the second.

Compared with A46C G42C, G44C U37G is higher in self-cleavage: 0.04 for the first, 1.02 for the second.

Going from G44C U37C to G44C U37A, the self-cleavage falls from 1 to 0.71.

Compared with G45U G49C, G45U G49U is higher in self-cleavage: 0.02 for the first, 0.04 for the second.

Going from G45U G49A to G45A G54U, the self-cleavage rises from 0.04 to 0.34.

First: G45A G54C
Second: G45A G54A
The self-cleavage of the first is lower: 0.1 for the first, 0.15 for the second.

Going from A46C U12G to A46C U12C, the self-cleavage rises from 0.03 to 0.04.

First: A46C U12A
Second: G45C U18G
The self-cleavage of the first is lower: 0.05 for the first, 0.09 for the second.

Compared with G45C U18C, G45C U18A is lower in self-cleavage: 0.1 for the first, 0.06 for the second.

G45U U43C and G45U U43A are the same in self-cleavage: 0.06 for the first, 0.06 for the second.

First: G45U U43G
Second: G45C U37A
The self-cleavage of the first is higher: 0.06 for the first, 0.05 for the second.

First: G45C U37C
Second: G45C U37G
The self-cleavage of the first is higher: 0.08 for the first, 0.07 for the second.

First: G44U G47A
Second: G44U G47C
The self-cleavage of the first is higher: 0.14 for the first, 0.07 for the second.

First: G44U G47U
Second: A46C C25U
The self-cleavage of the first is higher: 0.1 for the first, 0.05 for the second.

Going from A46C C25A to A46C C25G, the self-cleavage falls from 0.03 to 0.02.

Compared with A46C C31A, A46C C31U is higher in self-cleavage: 0.01 for the first, 0.04 for the second.

Compared with A46C C31G, A46C C52G is higher in self-cleavage: 0.02 for the first, 0.09 for the second.

First: A46C C52A
Second: A46C C52U
The self-cleavage of the first is lower: 0.07 for the first, 0.08 for the second.

First: G44C G49C
Second: G44C G49U
The self-cleavage of the first is lower: 0.07 for the first, 0.1 for the second.

Going from G44C G49A to A46C C33G, the self-cleavage falls from 0.11 to 0.02.

Going from A46C C33U to A46C C33A, the self-cleavage rises from 0.03 to 0.04.

Going from A46C G22A to A46C G22C, the self-cleavage falls from 0.06 to 0.03.

Compared with A46C G22U, A46C G19C is lower in self-cleavage: 0.04 for the first, 0.02 for the second.

First: A46C G19U
Second: A46C G19A
The self-cleavage of the first is lower: 0.04 for the first, 0.05 for the second.

Going from G44U U37C to G44U U37G, the self-cleavage falls from 0.99 to 0.95.

Going from G44U U37A to A46C C26A, the self-cleavage falls from 0.66 to 0.02.

First: A46C C26U
Second: A46C C26G
The self-cleavage of the first is higher: 0.05 for the first, 0.02 for the second.

Going from G45A G51A to G45A G51U, the self-cleavage falls from 0.12 to 0.07.

Compared with G45A G51C, G44C G45A is higher in self-cleavage: 0.06 for the first, 0.14 for the second.

Going from G44C G45U to G44C G45C, the self-cleavage rises from 0.07 to 0.08.

Going from A46C C27G to A46C C27A, the self-cleavage rises from 0.01 to 0.03.

Compared with A46C C27U, A46C G23C is lower in self-cleavage: 0.04 for the first, 0.02 for the second.

First: A46C G23A
Second: A46C G23U
The self-cleavage of the first is higher: 0.04 for the first, 0.03 for the second.

First: G45A U18A
Second: G45A U18C
The self-cleavage of the first is higher: 0.43 for the first, 0.29 for the second.

Compared with G45A U18G, A46G C14A is lower in self-cleavage: 0.45 for the first, 0.03 for the second.

Compared with A46G C14U, A46G C14G is higher in self-cleavage: 0.03 for the first, 0.04 for the second.

First: A46C G51U
Second: A46C G51A
The self-cleavage of the first is lower: 0.05 for the first, 0.07 for the second.

Going from A46C G51C to A46G C21U, the self-cleavage rises from 0.04 to 0.09.

Going from A46G C21A to A46G C21G, the self-cleavage falls from 0.07 to 0.02.

Compared with G45C G54U, G45C G54C is lower in self-cleavage: 0.17 for the first, 0.07 for the second.

Going from G45C G54A to G45A U12G, the self-cleavage falls from 0.08 to 0.07.

G45A U12C and G45A U12A are the same in self-cleavage: 0.09 for the first, 0.09 for the second.

From the RNAGym collection of RNA variant scans (doi:10.1002/anie.201605470)
